According to ChEMBL document CHEMBL1153001 (Eur J Med Chem, 2009):

Key:
Human alphaherpesvirus 3 [1] = assay: Antiviral activity against Varicella zoster virus YS infected in human HEL cells assessed as inhibition of virus induced cytopathicity after 5 days; format: functional, organism-based; settings: Human alphaherpesvirus 3, YS, 120 h
Summary of the method: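 Confluent HEL cell cultures infected with 20 PFU/well VZV; after 2 h adsorption, residual virus removed and serial compound dilutions added. Incubated 5 days at 37 °C, 5% CO2, then fixed and stained. Plaques counted against untreated control. EC50 = concentration cutting plaque formation by 50%.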

Human alphaherpesvirus 3 [2] = assay: Antiviral activity against Varicella zoster virus OKA infected in human HEL cells assessed as inhibition of virus-induced cytopathicity after 5 days; format: functional, organism-based; settings: Human alphaherpesvirus 3, OKA, 120 h
Summary of the method: (§1)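 Confluent HEL cell cultures infected with 20 PFU/well VZV; after 2 h adsorption, residual virus removed and serial compound dilutions added. Incubated 5 days at 37 °C, 5% CO2, then fixed and stained. Plaques counted against untreated control.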

Human alphaherpesvirus 3 [3] = assay: Antiviral activity against thymidine kinase deficient Varicella zoster virus 07/1 infected in human HEL cells assessed as inhibition of virus-induced cytopathicity after 5 days; format: functional, organism-based; settings: Human alphaherpesvirus 3, 07/1, HEL, 120 h; summary of the method: as §1
Human betaherpesvirus 5 [4] = assay: Antiviral activity against human cytomegalovirus AD169 infected in human HEL cells assessed as inhibition of virus-induced cytopathicity after 7 days post infection; format: functional, organism-based; settings: Human betaherpesvirus 5, AD169, HEL, 168 h
Summary of the method: (§2)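 Confluent HEL cell cultures in microtiter plates inoculated with 100 PFU CMV. After 2 h adsorption, residual virus removed and cells incubated with varying compound concentrations. Read once cytopathicity was complete in virus controls, usually 7 days post-infection.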

Human betaherpesvirus 5 [5] = assay: Antiviral activity against human cytomegalovirus Davis infected in human HEL cells assessed as inhibition of virus-induced cytopathicity after 7 days post infection; format: functional, organism-based; settings: Human betaherpesvirus 5, Davis, 168 h
Summary of the method: as §2, with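 “post-infection. EC50 = concentration giving 50% reduction in plaque formation/cytopathicity.” for “post-infection.”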

[6] = Cytotoxicity against human HEL cells assessed as microscopically detectable morphological alterations after 3 days; format: cell-based
Summary of the method: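 HEL cell cultures exposed to varying compound concentrations. Cells examined microscopically for changes in morphology. MCC = lowest concentration producing a detectable alteration of cell morphology.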

[7] = Cytotoxicity against human HEL cells assessed as reduction in cell growth after 3 days; format: cell-based
Summary of the method: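 HEL cell suspensions seeded into wells holding varying compound concentrations. Grown 3 days at 37 °C in humidified CO2 incubator. Viable cells counted with a Coulter Counter. CC50 = concentration lowering viable cell number by 50%.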

Human alphaherpesvirus 3 [8] = assay: Ratio of compound EC50 to Acyclovir EC50 for Varicella zoster virus YS infected in human HEL cells assessed as inhibition of virus induced cytopathicity after 5 days; format: functional
Human alphaherpesvirus 3 [9] = assay: Ratio of compound EC50 to Acyclovir EC50 for Varicella zoster virus OKA infected in human HEL cells assessed as inhibition of virus induced cytopathicity after 5 days; format: functional
Human alphaherpesvirus 3 [10] = assay: Ratio of compound EC50 to RA-5021 EC50 for Varicella zoster virus YS infected in human HEL cells assessed as inhibition of virus induced cytopathicity after 5 days; format: functional
Human alphaherpesvirus 3 [11] = assay: Ratio of compound EC50 to RA-5021 EC50 for Varicella zoster virus OKA infected in human HEL cells assessed as inhibition of virus induced cytopathicity after 5 days; format: functional

Row | Compound | EC50 (Human alphaherpesvirus 3 [1]) [nM] | EC50 (Human alphaherpesvirus 3 [2]) [nM] | EC50 (Human alphaherpesvirus 3 [3]) [µM] | EC50 (Human betaherpesvirus 5 [4]) [µM] | EC50 (Human betaherpesvirus 5 [5]) [µM] | MCC at 72 h [6] [µM] | CC50 at 72 h [7] [µM] | Ratio EC50 (Human alphaherpesvirus 3 [8]) | Ratio EC50 (Human alphaherpesvirus 3 [9]) | Ratio EC50 (Human alphaherpesvirus 3 [10]) | Ratio EC50 (Human alphaherpesvirus 3 [11])
1 | Nc1nc(O)c2ncn(CC3(CO)CC3CO)c2n1 (centres undefined) | 300 | 130 | 25.8 | 100 | 44.7 | > 100 | > 100 | 7 | 14 |  | 
2 | O=c1c2ncn(CC3(CO)CC3CO)c2nc2[nH]c(-c3cccs3)cn12 (centres undefined) | 380 | 320 | 71.5 | > 100 | 50.2 | > 100 | > 100 |  |  | 1.3 | 2.5
3 | O=c1c2ncn(COCCO)c2nc2[nH]c(-c3ccc(Br)s3)cn12 | 10000 | 8700 | > 100 | > 100 | 100 | > 100 | > 100 |  |  |  | 
4 | O=c1c2ncn(CC3(CO)CC3CO)c2nc2[nH]c(-c3ccc(Br)s3)cn12 (centres undefined) | 870 | 930 | > 100 | > 100 | 76.5 | > 100 | > 100 |  |  | 2.9 | 7
5 | O=c1c2ncn(CC3(CO)CC3CO)c2nc2[nH]c(-c3ccccc3)cn12 (centres undefined) |  |  |  |  |  |  |  |  |  | 2 | 3
6 | O=c1c2ncn(COCCO)c2nc2[nH]c(-c3ccco3)cn12 |  | 16400 | > 100 | > 100 | > 100 | > 100 | > 100 |  |  |  | 
7 | O=c1c2ncn(COCCO)c2nc2[nH]c(-c3cccs3)cn12 | 7900 | 5800 | > 100 | > 100 | 100 | > 100 | > 100 |  |  |  | 
8 | O=c1c2ncn(CC3(CO)CC3CO)c2nc2[nH]c(-c3ccco3)cn12 (cis isomer) | 640 | 420 | > 100 | > 100 | > 100 | > 100 | > 100 |  |  | 2.1 | 3.2
9 | Nc1nc2c(ncn2COCCO)c(=O)[nH]1 [ACYCLOVIR] | 2000 |  |  |  | 45 |  | 782 |  |  |  | 
10 | O=c1[nH]c(=O)n([C@H]2C[C@H](O)[C@@H](CO)O2)cc1/C=C/Br [BRIVUDINE] | 26 |  | 157 |  |  | > 1200 | 432 |  |  |  | 
11 | Nc1ccn(C[C@@H](CO)OCP(=O)(O)O)c(=O)n1 [CIDOFOVIR] |  |  |  | 1.6 |  | ≥ 254 | 54 |  |  |  | 
12 | Nc1nc2c(ncn2COC(CO)CO)c(=O)[nH]1 [GANCICLOVIR] | 1100 | 590 | 2.5 | 12.6 |  | > 1580 | 221 |  |  |  | 
